Results as given in ChEMBL document CHEMBL1641411, “Synthesis and optimization of novel 4,4-disubstituted cyclohexylbenzamide derivatives as potent 11β-HSD1 inhibitors” (Bioorg Med Chem Lett, 2011).
The source made the active and inactive calls. No cut-off for these calls is given here.

Columns and labels:
[1] = Metabolic stability in human liver microsomes assessed as compound turnover at 30 mins; type: ADME, Microsome; details: read-out: Stability
Outline: (§1)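 Compounds incubated with human or rat liver microsomes; percent turnover of parent measured at 30 min.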

[2] = Metabolic stability in rat liver microsomes assessed as compound turnover at 30 mins; type: ADME, Microsome; details: read-out: Stability; outline: as §1
[3] = target: T1, Nuclear receptor subfamily 1 group I member 2 (Homo sapiens, UniProt O75469); test: Activation of PXR relative to control; parameters: concentration or dose not given beside the values
T1 sequence (O75469 whole entry): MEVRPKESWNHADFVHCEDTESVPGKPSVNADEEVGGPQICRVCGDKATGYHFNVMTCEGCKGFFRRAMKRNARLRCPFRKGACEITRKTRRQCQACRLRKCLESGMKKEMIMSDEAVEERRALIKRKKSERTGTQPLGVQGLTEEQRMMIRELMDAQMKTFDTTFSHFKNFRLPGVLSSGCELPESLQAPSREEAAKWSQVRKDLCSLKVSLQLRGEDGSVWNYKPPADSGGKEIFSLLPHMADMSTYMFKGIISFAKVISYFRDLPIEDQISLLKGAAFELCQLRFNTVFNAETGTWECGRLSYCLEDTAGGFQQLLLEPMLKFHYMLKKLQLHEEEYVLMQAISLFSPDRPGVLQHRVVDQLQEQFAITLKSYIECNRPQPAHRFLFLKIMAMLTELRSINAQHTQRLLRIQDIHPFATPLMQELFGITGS
Outline: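 PXR activation measured with compound at 2 µM, expressed as % of control.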

[4] = Clearance in rat at 0.5 mg/kg, iv and 2 mg/kg, po; type: ADME, organism-based; details: in vivo
Outline: (§2)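 Rat PK: single iv dose of 0.5 mg/kg, with a separate oral dose of 2.0 mg/kg. Clearance, Vdss and half-life come from the iv arm. Oral AUC and %F come from the po arm.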

[5] = Volume of distribution at steady state in rat at 0.5 mg/kg, iv and 2 mg/kg, po; type: ADME, organism-based; details: in vivo, read-out: Vdss; outline: as §2
[6] = Half life in rat at 0.5 mg/kg, iv; type: ADME, organism-based; parameters: dose 0.5 mg/kg, route intravenous; details: in vivo; outline: as §2
[7] = Oral bioavailability in rat at 2 mg/kg; type: ADME, organism-based; details: in vivo; outline: as §2
[8] = AUC in rat at 2 mg/kg, po; type: ADME, organism-based; parameters: dose 2 mg/kg, route oral; details: plasma; outline: as §2
[9] = target: 11-beta-hydroxysteroid dehydrogenase 1 (Rattus norvegicus, UniProt P16232); test: Inhibition of rat 11beta-HSD1 assessed as inhibition of conversion of [3H]cortisone to [3H]cortisol by scintillation proximity assay
[10] = tested on: Rattus norvegicus; test: Ex vivo inhibition of 11beta-HSD1 in Sprague-Dawley rat assessed as inhibition of conversion of [3H]cortisone to [3H]cortisol at 4 mg/kg, po; type: functional
Outline: (§3)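 Sprague–Dawley rats dosed orally at 4, 20 or 100 mg/kg; killed 2 h post-dose. Epididymal fat isolated and incubated in media containing [3H]-cortisone; rat 11β-HSD1 activity read as [3H]-cortisol formed. Reported as % inhibition over vehicle-dosed animals.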

[11] = tested on: Rattus norvegicus; test: Ex vivo inhibition of 11beta-HSD1 in Sprague-Dawley rat assessed as inhibition of conversion of [3H]cortisone to [3H]cortisol at 100 mg/kg, po; type: functional; outline: as §3
[12] = tested on: Rattus norvegicus; test: Ex vivo inhibition of 11beta-HSD1 in Sprague-Dawley rat assessed as inhibition of conversion of [3H]cortisone to [3H]cortisol at 20 mg/kg, po; type: functional; outline: as §3
[13] = Clearance in cynomolgus monkey; type: ADME, organism-based, Macaca fascicularis; details: in vivo
[14] = Bioavailability in cynomolgus monkey; type: ADME, organism-based, Macaca fascicularis; details: in vivo
[15] = Inhibition of cynomolgus monkey 11beta-HSD1 assessed as inhibition of conversion of [3H]cortisone to [3H]cortisol by scintillation proximity assay; parameters: species or system Macaca fascicularis
[16] = Plasma concentration in cynomolgus monkey at 4 mg/kg, po after 2 hrs by LC/MS/MS analysis; type: ADME, organism-based, Macaca fascicularis; parameters: dose 4 mg/kg, route oral
Outline: (§4)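 Monkeys given oral doses of 4, 20 or 100 mg/kg in 1% methylcellulose/1% Tween 80 in sterile water, 5–6 animals per group. Plasma collected 2 h after dosing for drug concentration.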

[17] = Plasma concentration in cynomolgus monkey at 20 mg/kg, po after 2 hrs by LC/MS/MS analysis; type: ADME, organism-based, Macaca fascicularis; parameters: dose 20 mg/kg, route oral; outline: as §4
[18] = Plasma concentration in cynomolgus monkey at 100 mg/kg, po after 2 hrs by LC/MS/MS analysis; type: ADME, organism-based, Macaca fascicularis; parameters: dose 100 mg/kg, route oral; outline: as §4
[19] = tested on: Cynomolgus monkey; details: Macaca fascicularis; 4 to 100 mg/kg

Sequence of 11-beta-hydroxysteroid dehydrogenase 1 (P16232 whole entry): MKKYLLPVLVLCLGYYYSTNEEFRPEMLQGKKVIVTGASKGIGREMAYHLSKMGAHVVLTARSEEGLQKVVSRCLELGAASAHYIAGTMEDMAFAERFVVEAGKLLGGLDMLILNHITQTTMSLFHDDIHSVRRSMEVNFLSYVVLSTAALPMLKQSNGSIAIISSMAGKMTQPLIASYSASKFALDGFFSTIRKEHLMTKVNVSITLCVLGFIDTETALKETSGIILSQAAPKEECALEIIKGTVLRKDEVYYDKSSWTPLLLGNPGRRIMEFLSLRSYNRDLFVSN

SMILES | metabolised at 0.5 h [1] | metabolised at 0.5 h [2] | Activity [3] | other results
C[C@](O)(c1ccc(C(=O)N(C2CC2)[C@H]2CC[C@](CCC(N)=O)(c3ccccc3)CC2)cc1)C(F)(F)F | < 10% | < 10% | < 5% | clearance [13]: 1 mL/min/kg; bioavailability [14]: 81%; IC50 [15]: 22 nM; concentration at 2 h [16]: 151 ng/mL; concentration at 2 h [17]: 2000 ng/mL; concentration at 2 h [18]: 1710 ng/mL; inhibition [19]: Active
C[C@](O)(c1ccc(C(=O)N(C2CC2)[C@H]2CC[C@](CO)(c3ccccc3)CC2)cc1)C(F)(F)F | 10% | 32% | < 5% | 
C[C@](O)(c1ccc(C(=O)N(C2CC2)[C@H]2CC[C@](COC(N)=O)(c3cscn3)CC2)cc1)C(F)(F)F | < 10% | < 10% |  | clearance [4]: 13.7 mL/min/kg; Vd [5]: 3.7 L/kg; half-life [6]: 4.5 h; bioavailability [7]: 25%; AUC [8]: 618 ng·h/mL; IC50 [9]: 30 nM; inhibition in vivo at 4 mg/kg [10]: 6%; inhibition in vivo at 100 mg/kg [11]: 75%; inhibition in vivo at 20 mg/kg [12]: 38%
CC(=O)NC[C@]1(c2ccccc2)CC[C@H](N(C(=O)c2ccc([C@](C)(O)C(F)(F)F)cc2)C2CC2)CC1 | < 10% | < 10% | < 5% | 
C[C@](O)(c1ccc(C(=O)N(C2CC2)[C@H]2CC[C@](CC(N)=O)(c3ccccc3)CC2)cc1)C(F)(F)F | < 10% | < 10% | < 5% | 
C[C@](O)(c1ccc(C(=O)N(C2CC2)[C@H]2CC[C@](CCO)(c3ccccc3)CC2)cc1)C(F)(F)F | < 10% | < 10% | 6% | 
C[C@](O)(c1ccc(C(=O)N(C2CC2)[C@H]2CC[C@](CNS(C)(=O)=O)(c3ccccc3)CC2)cc1)C(F)(F)F | < 10% | 21% | < 5% | 
C[C@](O)(c1ccc(C(=O)N(C2CC2)[C@H]2CC[C@](O)(C3CC3)CC2)cc1)C(F)(F)F | < 10% | < 10% | < 5% | 
C[C@](O)(c1ccc(C(=O)N(C2CC2)[C@H]2CC[C@](CCC(N)=O)(c3ccccc3F)CC2)cc1)C(F)(F)F | < 10% | < 10% |  | 
C[C@](O)(c1ccc(C(=O)N(C2CC2)[C@H]2CC[C@](CC#N)(c3ccccc3)CC2)cc1)C(F)(F)F | 19% | 17% | 9% | 
C[C@](O)(c1ccc(C(=O)N(C2CC2)[C@H]2CC[C@](CCC(N)=O)(c3ccccn3)CC2)cc1)C(F)(F)F | < 10% | < 10% |  | 
C[C@](O)(c1ccc(C(=O)N(C2CC2)[C@H]2CC[C@](CCC#N)(c3ccccc3)CC2)cc1)C(F)(F)F | 10% | 51% |  | 

Second part, led by results:

metabolised at 0.5 h [1] | metabolised at 0.5 h [2] | Activity [3] | SMILES | other results
< 10% | < 10% | < 5% | C[C@](O)(c1ccc(C(=O)N(C2CC2)[C@H]2CC[C@](COC(N)=O)(c3ccccc3)CC2)cc1)C(F)(F)F | clearance [4]: 2.67 mL/min/kg; Vd [5]: 1 L/kg; half-life [6]: 3.9 h; bioavailability [7]: 20%; AUC [8]: 2770 ng·h/mL; IC50 [9]: 86 nM; inhibition in vivo at 4 mg/kg [10]: 23%; inhibition in vivo at 100 mg/kg [11]: 71%; inhibition in vivo at 20 mg/kg [12]: 43%
< 10% | < 10% |  | C[C@](O)(c1ccc(C(=O)N(C2CC2)[C@H]2CC[C@](CCC(N)=O)(c3ccc(F)cc3)CC2)cc1)C(F)(F)F | 
< 10% | < 10% |  | C[C@](O)(c1ccc(C(=O)N(C2CC2)[C@H]2CC[C@](COC(N)=O)(c3ccccn3)CC2)cc1)C(F)(F)F | clearance [4]: 3.5 mL/min/kg; Vd [5]: 1.24 L/kg; half-life [6]: 4.2 h; bioavailability [7]: 64%; AUC [8]: 6180 ng·h/mL; IC50 [9]: 220 nM; inhibition in vivo at 4 mg/kg [10]: 14%; inhibition in vivo at 100 mg/kg [11]: 72%; inhibition in vivo at 20 mg/kg [12]: 44%
< 10% | < 10% |  | C[C@](O)(c1ccc(C(=O)N(C2CC2)[C@H]2CC[C@](COC(N)=O)(c3ccc(F)cn3)CC2)cc1)C(F)(F)F | 
< 10% | < 10% |  | C[C@](O)(c1ccc(C(=O)N(C2CC2)[C@H]2CC[C@](COC(N)=O)(c3ccccc3F)CC2)cc1)C(F)(F)F | clearance [4]: 2.5 mL/min/kg; Vd [5]: 1.28 L/kg; half-life [6]: 5.2 h; bioavailability [7]: 48%; AUC [8]: 6790 ng·h/mL; IC50 [9]: 144 nM; inhibition in vivo at 4 mg/kg [10]: 27%; inhibition in vivo at 100 mg/kg [11]: 70%; inhibition in vivo at 20 mg/kg [12]: 43%
< 10% | < 10% |  | C[C@](O)(c1ccc(C(=O)N(C2CC2)[C@H]2CC[C@](COC(N)=O)(c3ccc(F)cc3)CC2)cc1)C(F)(F)F | 
